# Source: ChEMBL document CHEMBL1123969, “Cardiovascular effects of new water-soluble derivatives of forskolin” (J Med Chem, 1988)
# The source made the active and inactive calls. The rule behind the calls is not given here.
# Key:
# Canis familiaris [1] = assay: Dose required to produce 50 % increase in left ventricular dP/dt max in anesthetized dogs when administered intravenously; assay type: functional; settings: Canis lupus familiaris, Heart left ventricle, iv
# In short: (§1)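 Male mongrel dogs (10–18 kg), anesthetized with pentobarbital sodium 35 mg/kg iv, then infused with pentobarbitone 3–5 mg/kg per h, intubated and breathing spontaneously. Compounds in distilled water, given iv via the femoral vein in 0.1 mL/kg. Four to six doses between 0.01 and 3 mg/kg, 10–30 min apart. Percent change in LV dP/dt max over the initial value; ED50 taken from the dose-response curve.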
# Cavia porcellus [2] = species on record: Cavia porcellus; assay: Positive inotropic activity in spontaneously beating guinea pig atria; assay type: functional, organism-based
# In short: (§2)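 Guinea pig atria, spontaneously beating, in Ringer solution at 32 °C gassed with 95% O2/5% CO2. Isometric force recorded at 0.5–1 g initial tension after 30 min stabilization. Compounds in water or propylene glycol given cumulatively at 0.01–30 μg/mL, with 7 min contact per dose. EC50 for a 50% force increase taken graphically from the dose-response curve, in triplicate.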
# Felis catus [3] = assay: Effective dose for lowering blood pressure in anesthetized cat when administered intravenously; assay type: functional; settings: iv
# In short: (§3)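 Cats of either sex, 3–4 kg, under ether induction and chloralose (70 mg/kg iv). Compounds in distilled water or propylene glycol were given iv via the femoral vein at 0.01–10 mg/kg. Fall in mean arterial pressure read 10 min post-dose. ED20 taken graphically from the log dose-response curve, with doses run in triplicate.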
# [4] = Acute toxicity in mice when administered intraperitoneally; assay type: organism-based; settings: mouse, in vivo, ip
# In short: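 Mice (18-20 g), either sex; compound dissolved in distilled water or suspended in 0.5% (carboxymethyl)cellulose, injected ip at 10, 30, 100, 300 and 1000 mg/kg (1 mL/100 g body weight). Animals observed for 48 h. Approximate LD50 calculated by the Campbell and Richter method.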
# Felis catus [5] = assay: Effective dose for lowering of blood pressure in anesthetized cat when administered intravenously; NA=Not active; assay type: functional, organism-based; in short: as §3
# Cavia porcellus [6] = species on record: Cavia porcellus; assay: Positive inotropic activity was assessed in spontaneously beating guinea pig atria; NA=Not active; assay type: functional, organism-based; in short: as §2
# Canis familiaris [7] = assay: Percent increase of heart rate in anesthetized dogs at a dose of 0.03 mg/kg; assay type: functional, Canis lupus familiaris
# In short: (§4)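 Anesthesia was pentobarbital sodium 35 mg/kg iv, maintained with pentobarbitone 3–5 mg/kg per h. Male mongrel dogs, 10–18 kg, intubated for spontaneous breathing. Aqueous solutions were given iv via the femoral vein at 0.1 mL/kg, in escalating doses with 10–30 min between doses. Mean BP fall and percent heart-rate increase were recorded at each dose, with lead II ECG.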
# Canis familiaris [8] = species on record: Canis familiaris; assay: (§5) Percent increase in LV dP/dt max; assay type: functional, Canis lupus familiaris; in short: as §1
# Canis familiaris [9] = assay: Percent increase of heart rate in anesthetized dogs at a dose of 0.3 mg/kg; assay type: functional, Canis lupus familiaris; in short: as §4
# Canis familiaris [10] = assay: Fall in mean blood pressure in anesthetized dogs at a dose of 0.1 mg/kg; assay type: functional, Canis lupus familiaris; in short: as §4
# Canis familiaris [11] = species on record: Canis familiaris; assay: as §5; assay type: functional, Canis lupus familiaris; in short: as §1; remark: listed apart in the source
# Canis familiaris [12] = species on record: Canis familiaris; assay: as §5; assay type: functional, Canis lupus familiaris; in short: as §1; remark: listed apart in the source
# Canis familiaris [13] = species on record: Canis familiaris; assay: as §5; assay type: functional, Canis lupus familiaris; in short: as §1; remark: listed apart in the source
# Canis familiaris [14] = assay: Percent increase of heart rate in anesthetized dogs at a dose of 0.1 mg/kg; assay type: functional, Canis lupus familiaris; in short: as §4
# Canis familiaris [15] = assay: Fall in mean blood pressure in anesthetized dogs at a dose of 1 mg/kg; assay type: functional, Canis lupus familiaris; in short: as §4
# Canis familiaris [16] = assay: Percent increase of heart rate in anesthetized dogs at a dose of 1 mg/kg; assay type: functional, Canis lupus familiaris; in short: as §4
# Canis familiaris [17] = assay: Fall in mean blood pressure in anesthetized dogs at a dose of 0.3 mg/kg; assay type: functional, Canis lupus familiaris; in short: as §4
SMILES,EC50 (Cavia porcellus [6]),ED50 (Canis familiaris [1]),EC50 (Cavia porcellus [2]),ED20 (Felis catus [3]),LD50 [4],ED20 (Felis catus [5]),further results
C=C[C@@]1(C)CC(=O)[C@]2(O)C3(C)C(C(OC(=O)CCCN4CCN(C)CC4)C(O)[C@@]2(C)O1)C(C)(C)CC[C@@H]3O.Cl (stereo partly drawn),–,0.41 mg/kg,0.2 µg/mL,1 mg/kg,65 mg/kg,–,–
C=C[C@@]1(C)CC(=O)[C@]2(O)C3(C)C(C(OC(=O)Cn4c(=O)c5c(ncn5COCCOC)n(C)c4=O)C(O)[C@@]2(C)O1)C(C)(C)CC[C@@H]3O (stereo partly drawn),Not Active,–,–,–,–,inactive,–
C=C[C@@]1(C)CC(=O)[C@]2(O)C3(C)C(C(O)C(OC(=O)CNC(=O)OC(C)(C)C)[C@@]2(C)O1)C(C)(C)CC[C@@H]3O (stereo partly drawn),–,–,9.2 µg/mL,–,–,inactive,–
C=C[C@@]1(C)CC(=O)[C@]2(O)C3(C)C(C(OC(=O)CN4CCC(C)CC4)C(O)[C@@]2(C)O1)C(C)(C)CC[C@@H]3O.Cl (stereo partly drawn),–,–,2.6 µg/mL,–,–,inactive,–
C=C[C@@]1(C)CC(=O)[C@]2(O)C3(C)C(C(O)C(OC(=O)C(C)N4CCOCC4)[C@@]2(C)O1)C(C)(C)CC[C@@H]3O.Cl (stereo partly drawn),–,0.04 mg/kg,0.27 µg/mL,2 mg/kg,30 mg/kg,–,–
C=C[C@@]1(C)CC(=O)[C@]2(O)[C@@]3(C)[C@@H](O)CCC(C)(C)[C@@H]3[C@H](O)[C@H](OC(C)=O)[C@@]2(C)O1 [COLFORSIN],–,0.007 mg/kg,0.02 µg/mL,0.038 mg/kg,92 mg/kg,–,–
C=C[C@@]1(C)CC(=O)[C@]2(O)C3(C)C(C(OC(=O)CN4CCC(O)CC4)C(O)[C@@]2(C)O1)C(C)(C)CC[C@@H]3O.Cl (stereo partly drawn),–,–,3 µg/mL,–,–,inactive,–
C=C[C@@]1(C)CC(=O)[C@]2(O)C3(C)C(C(OC(=O)CCN4CCCCC4)C(O)[C@@]2(C)O1)C(C)(C)CC[C@@H]3O.Cl (stereo partly drawn),–,0.3 mg/kg,0.5 µg/mL,1 mg/kg,30 mg/kg,–,–
C=C[C@@]1(C)CC(=O)[C@]2(O)C3(C)C(C(O)C(OC(=O)CN4CCOCC4)[C@@]2(C)O1)C(C)(C)CC[C@@H]3O.Cl (stereo partly drawn),–,0.035 mg/kg,0.35 µg/mL,–,25 mg/kg,–,–
C=C[C@@]1(C)CC(=O)[C@]2(O)C3(C)C(C(OC(=O)CN4CCOCC4)C(O)[C@@]2(C)O1)C(C)(C)CC[C@@H]3O.Cl (stereo partly drawn),–,0.11 mg/kg,0.5 µg/mL,3 mg/kg,82.5 mg/kg,–,–
C=C[C@@]1(C)CC(=O)[C@]2(O)C3(C)C(C(OC(=O)CN4CCCCC4)C(O)[C@@]2(C)O1)C(C)(C)CC[C@@H]3O.Cl (stereo partly drawn),–,0.052 mg/kg,1.8 µg/mL,3 mg/kg,85 mg/kg,–,Heart rate (Canis familiaris [7]): 6.2%; Activity (Canis familiaris [8]): 123%; Heart rate (Canis familiaris [9]): 9.8%; BP (Canis familiaris [10]): 8.8 mmHg; Activity (Canis familiaris [11]): 48%; Activity (Canis familiaris [12]): 94%; Activity (Canis familiaris [13]): 64%; Heart rate (Canis familiaris [14]): 8.8%; BP (Canis familiaris [15]): 72 mmHg; Heart rate (Canis familiaris [16]): 13.8%; BP (Canis familiaris [17]): 30.2 mmHg
C=C[C@@]1(C)CC(=O)[C@]2(O)C3(C)C(C(OC(=O)CCN4CCOCC4)C(O)[C@@]2(C)O1)C(C)(C)CC[C@@H]3O.Cl (stereo partly drawn),Not Active,–,–,–,–,inactive,–

# Continued, in another order:
EC50 (Cavia porcellus [6]),SMILES,ED50 (Canis familiaris [1]),EC50 (Cavia porcellus [2]),ED20 (Felis catus [3]),LD50 [4],ED20 (Felis catus [5]),further results
Not Active,C=C[C@@]1(C)CC(=O)[C@]2(O)C3(C)C(C(O)C(OC(=O)CN(CC(=O)OC4C(O)C5C(C)(C)CC[C@H](O)C5(C)[C@@]5(O)C(=O)C[C@](C)(C=C)O[C@]45C)Cc4ccccc4)[C@@]2(C)O1)C(C)(C)CC[C@@H]3O (stereo partly drawn),–,–,–,–,inactive,–
Not Active,C=C[C@@]1(C)CC(=O)[C@]2(O)C3(C)C(C(OC(=O)CN(CC)CC)C(O)[C@@]2(C)O1)C(C)(C)CC[C@@H]3O.Cl (stereo partly drawn),–,–,–,–,inactive,–
Not Active,C=C[C@@]1(C)CC(=O)[C@]2(O)C3(C)C(C(O)C(OC(=O)CN4CCC(O)(c5ccccc5)CC4)[C@@]2(C)O1)C(C)(C)CC[C@@H]3O.Cl (stereo partly drawn),–,–,–,–,inactive,–
Not Active,C=C[C@@]1(C)CC(=O)[C@]2(O)C3(C)C(C(OC(=O)CN4C(C)CCCC4C)C(O)[C@@]2(C)O1)C(C)(C)CC[C@@H]3O.Cl (stereo partly drawn),–,–,–,–,inactive,–
Not Active,C=C[C@@]1(C)CC(=O)[C@]2(O)C3(C)C(C(O)C(OC(=O)CN4C(C)CCCC4C)[C@@]2(C)O1)C(C)(C)CC[C@@H]3O.Cl (stereo partly drawn),–,–,–,–,inactive,–
